Screening results (PubChem BioAssay)
This is a sample that favours compounds with a hit; in the whole collection about 1.6% have one here.
SR-BI DiI-HDL act = activators of SR-BI mediated HDL lipid uptake | CHO ldlA[mSR-BI] cells, DiI-HDL uptake fluorescence, 3 h; 100 = double the neutral-control signal | activation, % at 12.5 µM | 0.096% of 320,000 active;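 active = mean replicate activation of at least 60% and every replicate at or above 60%; inconclusive = mean or all-replicate condition met, but not both; inactive = mean below 60% and not all replicates reaching 60%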;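 also: 0% = median plate neutral-control signal and 100% = twice that signal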
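material = CHO ldlA[mSR-BI] cells | medium = Ham's F12 with 0.5% BSA, HEPES 25 mM, pH 7.4 | reagent = fluorescent DiI-HDL, 10 µg/mL final | compound dosing = single-point compound dose | incubation = 3 h, 37 °C | measured by = bottom-read fluorescence, 550/595 nm | measure = HDL uptake via cellular fluorescence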
dFosB activator = mouse delta FosB homodimer activation. P13346. purified delta FosB, TAMRA-CDK5 oligo fluorescence polarization; percent of positive-control signal above neutral wells. activation, % at 25 µM. 0.99% of 340,000 active. AID 493131;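 active = mean activation above about 17%, with every replicate also reaching it, limit read from the data, passing the limit was not always enough; inconclusive = only one of the two conditions met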
Target sequence (P13346 whole entry, looked up): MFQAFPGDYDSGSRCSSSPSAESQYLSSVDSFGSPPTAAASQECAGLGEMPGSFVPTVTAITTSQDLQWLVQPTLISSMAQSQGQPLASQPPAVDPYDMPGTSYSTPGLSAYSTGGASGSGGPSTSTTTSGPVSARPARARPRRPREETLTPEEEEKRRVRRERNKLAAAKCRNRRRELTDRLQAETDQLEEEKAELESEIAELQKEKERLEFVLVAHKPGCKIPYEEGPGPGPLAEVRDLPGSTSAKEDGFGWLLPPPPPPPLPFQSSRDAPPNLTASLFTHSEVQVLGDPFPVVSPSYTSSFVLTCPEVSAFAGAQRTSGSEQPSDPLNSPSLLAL
RAD54 inh = blocks human RAD54 Holliday junction branch migration; Q92698; 0.14% of 360,000 active; FAM/BHQ fluorescence; inhibition, % at 10.4 µM;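 active = mean normalized replicate activity at least 40 and at least half of replicates scoring 40 or more; inconclusive = only one of the two criteria met; inactive = mean below 40 and under half of replicates reaching 40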;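 also: 0% = median of neutral control wells and 100% = median of positive control wells; inhibitors cause a drop in the FAM fluorescence signal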
PvdQ inh = blocks Pseudomonas aeruginosa PvdQ acylase activity; purified PvdQ acylase, fluorescence plate reader; 0.063% of 340,000 active; inhibition, % at 10 µM; in the data active = inhibition above about 30%, passing the limit was not always enough; inconclusive = no clear call, values can overlap the other calls;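 also: 0% = vehicle neutral wells and 100% = reference inhibitor wells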
S100A4 MyoIIA = blocks human S100A4 binding to myosin IIA peptide; P26447; S100A4/TAMRA-MyoIIA peptide fluorescence polarization; inhibition, % at 10.7 µM; 0.14% of 360,000 active; AID 652163;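 active = mean inhibition of at least 70% across replicates, with every replicate also reaching that level; inconclusive = mean inhibition reaches 70% but some replicates fall short; inactive = mean inhibition below 70%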
Target sequence (P26447 whole entry, looked up): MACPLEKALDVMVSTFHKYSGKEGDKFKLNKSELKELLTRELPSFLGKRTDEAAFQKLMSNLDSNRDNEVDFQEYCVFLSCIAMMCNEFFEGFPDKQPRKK
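Assay system: human S100A4 monomer with TAMRA-labelled myosin IIA peptide / Buffer or medium: Calcium-containing HEPES buffer, pH 7.2 / Reagent: TAMRA-labelled myosin IIA heavy-chain peptide probe, 5 nM / Compound: one dose per compound / Timing: polarization read 5 min after assay mix addition, stable 5–60 min / Benchmarks: neutral control DMSO, positive control TFP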
SR-BI DiI inh = inhibitors of mouse SR-BI mediated HDL lipid uptake; inhibition, % at 12.5 µM; AID 488896; Q61009; 0.96% of 320,000 active; ldlA[mSR-BI] CHO cells, DiI-HDL uptake fluorescence, 3 h;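 active = mean replicate inhibition of at least 70% and a set share of replicates each scoring 70 or more; inconclusive = meets just one of the two criteria; inactive = fails both criteria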;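 also: 0% = median of neutral control wells and 100% = median of positive control wells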
Active calls of the source: *; ? = inconclusive; nt = no result given.

SMILES	SR-BI DiI-HDL act	dFosB activator	RAD54 inh	PvdQ inh	S100A4 MyoIIA	SR-BI DiI inh
Cc1cccc(Nc2cc(C)c3c(O)cccc3n2)c1C	-11.1	42.7*	-8.6	-13.5	-5.2	11.1
O=C(N/N=C/c1sc(=O)n(Cc2ccc(Br)cc2)c1Cl)c1ccco1	-38.5	35.5*	nt	6.0	4.0	38.5
O=C(COc1ccc2ccc(=O)oc2c1)N1CCN(C(=O)C2COc3ccccc3O2)CC1 (centres undefined)	-40.8	-5.2	-3.5	-8.7	17.4	40.8
O=C(N/N=C/c1cc([N+](=O)[O-])ccc1O)c1cc(-c2ccccc2)nc2ccccc12	-128.6	-2.0	nt	-11.0	-1.2	128.6*
Cc1ccc(S(=O)(=O)N(C)C[C@H]2Oc3ccc(NC(=O)Cn4cnnn4)cc3CC(=O)N([C@H](C)CO)C[C@H]2C)cc1	nt	nt	-7.9	nt	-3.9	nt
Cc1cc(C)c(NC(=O)CSc2nc3ncc(Br)cc3[nH]2)c(Cl)c1	11.1	69.1*	-1.2	7.5	-1.3	-11.1
C/C(=N\NC(=S)Nc1cc(S(=O)(=O)N2CCOCC2)ccc1Cl)c1ccc(N2CCOCC2)cc1	-102.2	-11.5	-2.3	-6.1	0.9	102.2*
COc1cc(/C=C2\SC(=S)N(C(C(=O)O)c3ccccc3)C2=O)ccc1O (centres undefined)	6.7	23.0*	-183.6	1.0	-16.5	-6.7
C[C@@H]1CCCCO[C@H](CN(C)S(C)(=O)=O)[C@@H](C)CN([C@H](C)CO)C(=O)c2cc(NC(=O)Nc3cccc4ccccc34)ccc2O1	nt	nt	-2.4	nt	4.9	nt
CN(CC(=O)Nc1ccc(F)c(Cl)c1)S(=O)(=O)c1ccc2c(c1)n(C)c(=O)c(=O)n2C	?	42.0*	-0.2	-8.9	0.6	-63.9
CN(C)C(=O)c1ccc(-c2ccc([C@H]3[C@@H](CO)N4CCCCN(C(=O)C5CCC5)C[C@H]34)cc2)cc1	nt	nt	-0.3	nt	-2.0	nt
C/C(=N\NC(=O)c1cccc(N/N=C(\C)c2ccccc2)c1)c1ccccc1	-79.0	-11.4	nt	-7.7	nt	79.0*
Cc1ccccc1-c1nc(CS(=O)CC(=O)NC2CCCC2)c(C)o1 (centres undefined)	18.1	9.4	-4.7	-6.1	-2.9	-18.1
COc1ccccc1/C=C/C(=O)Nc1ccc2c(c1)CCC2	-72.5	-9.9	nt	9.4	nt	72.5*
CCC(=O)c1ccc(OCC(O)CNC2CCCC2)cc1 (centres undefined)	32.4	16.1*	-16.6	-11.6	-1.4	-32.4
COc1ccc(-n2c(C)cc(-c3csc(N)n3)c2C)cc1	-5.7	25.0*	6.2	-5.4	nt	5.7
Nc1nonc1-n1nnc(C(=O)N/N=C/c2ccccc2Cl)c1CSc1ccccc1	nt	nt	-5.2	nt	-3.1	nt
C[C@@H]1CN([C@@H](C)CO)C(=O)c2cccc(NC(=O)CCCCCC(=O)Nc3ccccc3N)c2O[C@@H]1CN(C)S(=O)(=O)c1cccs1	nt	nt	nt	nt	7.3	nt
CN1CCN(C(=O)C[C@H]2C[C@@H]3c4cc(NC(=O)c5ccc6c(c5)OCO6)ccc4O[C@@H]3[C@H](CO)O2)CC1	nt	nt	-2.7	nt	5.0	nt
CCOC(=O)/C(=N\Nc1ccc(OC)cc1)c1csc(Nc2ccccc2)n1	-99.4	-3.7	nt	-3.7	10.8	99.4*
Cc1ccc(/C=C2\SC(=S)N(CCC(=O)NNC(=O)c3ccc(O)cc3)C2=O)cc1	-29.3	144.2*	-12.7	-3.3	3.6	29.3
CCOC(=O)NC(NC(=S)Nc1ccc(OCC)cc1)C(Cl)(Cl)Cl (centres undefined)	11.8	-3.3	nt	-14.0	nt	-11.8
CCN(CCN(C)C)C(=O)c1ccc2c(c1NCCO)C(=O)c1ccccc1C2=O	10.0	19.9*	nt	-7.9	-23.8	-10.0
O=C(/C=C/c1ccc(O)cc1)c1ccc(NC2=C(N3CCCCC3)C(=O)c3ccccc3C2=O)cc1	-89.9	-19.1	-4.4	0.3	-2.9	89.9*
Cc1cccc(-c2ccc([C@H]3[C@@H](CO)N4C(=O)CN(C(=O)Cc5ccccn5)C[C@@H]34)cc2)c1	nt	nt	nt	nt	-1.6	nt
SMILES	SR-BI DiI-HDL act	dFosB activator	RAD54 inh	PvdQ inh	S100A4 MyoIIA	SR-BI DiI inh
C=CCN1C(=O)C(CC(=O)Nc2ccccc2F)S/C1=N\c1nccs1 (centres undefined)	-84.5	5.0	3.7	-13.6	-16.4	84.5*
COc1cccc(-c2cc(C(=O)O)no2)c1	11.0	-3.6	6.9	-5.2	nt	-11.0
C[C@H](CO)N1C[C@H](C)[C@@H](CN(C)S(=O)(=O)c2ccc(Cl)cc2)Oc2ccc(NS(=O)(=O)c3ccc(F)cc3)cc2C1=O	nt	nt	-7.2	nt	-8.1	nt
C[C@@H]1CCCCO[C@H](CN(C)C(=O)Nc2ccc3c(c2)OCO3)[C@H](C)CN([C@H](C)CO)C(=O)c2cc(NC(=O)Nc3ccc(F)cc3)ccc2O1	nt	nt	0.1	nt	-4.3	nt
O=[N+]([O-])c1ccc(O)c(/C=N/NC(=S)Nc2ccc(Cl)cc2Cl)c1	-104.6	5.5	-6.5	-6.2	-1.2	104.7*
O=C(CCN1C(=O)/C(=C/c2ccccc2Cl)SC1=S)NCCc1ccc(O)cc1	1.4	23.3*	-2.7	-15.5	-4.0	-1.4
C=CCOC(=O)[C@H]1[C@@H]2C(=O)O[C@@H](c3ccccc3)[C@@H](c3ccccc3)N2[C@@H](c2ccc(OCCOC(=O)[C@H]3C[C@H]4C(=O)N[C@@H](CC(C)C)C(=O)N4[C@H]3c3ccc(O)cc3)cc2)[C@]12C(=O)Nc1ccccc12	nt	nt	nt	nt	-4.5	nt
CC(=O)Nc1nc(-c2ccc3c(c2)CCN3C(=O)C2CC2)c(C)s1	-94.7	-9.8	-1.2	-0.6	-1.9	94.8*
CC(C)(C)OC(=O)NCCCC[C@H](NC(=O)c1[nH]cnc1C(=O)N[C@@H](Cc1ccccc1)C(=O)OC(C)(C)C)C(=O)OC(C)(C)C	64.0*	-16.6	9.0	-17.1	-9.5	-64.0
Cc1nn(C)cc1C1C2=C(CC(C)(C)CC2=O)N(c2ccccc2)C2=C1C(=O)CC(C)(C)C2	4.4	-13.6	5.1	5.4	nt	-4.4
CCOc1ccc(C(=O)Nc2ccc(N3CCCC3)cc2)cc1	-77.2	22.0*	nt	-7.2	nt	77.2*
COc1ccc(CCn2nnc(-c3ccc(NC(C)=O)c(Cl)c3)n2)cc1	16.7	33.5*	-3.9	-1.6	nt	-16.7
C[C@@H]1CN([C@@H](C)CO)C(=O)c2cc(NC(=O)C3CC3)ccc2O[C@@H]1CN(C)C(=O)Nc1ccc2c(c1)OCO2	nt	nt	-6.0	nt	0.2	nt
Cc1ccc(C(=O)N/N=C/c2cc(Br)ccc2O)cn1	-74.7	-8.5	10.3	1.2	0.0	74.7*
Cc1ccc(NC(=O)COC(=O)CCc2c[nH]c3ccccc23)cc1	nt	nt	0.0	nt	-1.9	nt
O=C(C1CCCC1)N1CC(=O)N2[C@@H](CO)[C@H](c3ccc(C#Cc4cccc(F)c4)cc3)[C@@H]2C1	nt	nt	nt	nt	9.5	nt
O=c1oc2ccccc2cc1-c1cn2ccccc2n1	-7.0	-5.0	nt	4.7	-2.0	7.0
